From ChEMBL document CHEMBL4152320, “Discovery and development of novel salicylate synthase (MbtI) furanic inhibitors as antitubercular agents” (Eur J Med Chem, 2018)
Activity calls are given as the source filed them. No cut-off for these calls is given here.

Legend:
[1] = test system: Mycobacterium tuberculosis variant bovis BCG; test: Inhibition of Mycobacterium bovis BCG salicylate synthase assessed as removal of iron after 15 days by CAS assay
Method in brief: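 Same BCG culture in chelated Sauton's with compound, 15 days at 37 °C. Supernatant mixed 1:1 with Universal CAS solution, 10 min room temperature, A630 read; siderophore units = (Ar − As)/Ar × 100, Ar being blank medium with CAS.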

[2] = test system: Mycobacterium tuberculosis variant bovis BCG; test: Inhibition of Mycobacterium bovis BCG salicylate synthase assessed as reduction in mycobactin production after 15 days
Method in brief: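 M. bovis BCG grown in 7H9, subcultured in chelated Sauton's, diluted 1:1000 into chelated Sauton's with sub-lethal compound concentrations; 15 days at 37 °C. Pelleted cells extracted in ethanol overnight, 0.1 M FeCl3 in ethanol added until colour stable, 1 h room temperature; mycobactins isolated and quantified.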

SMILES: O=C(O)c1ccc(-c2ccc([N+](=O)[O-])cc2)o1
- inhibition [1]: Dose-dependent effect
- inhibition [2]: Active
